The source made the active and inactive calls. The calls are words filed in the database; no cut-off is given here.
Tests used:
CAL-51 [1] = experiment: Cytotoxicity against human CAL51 cells assessed as reduction in cell viability after 3 days by CellTiter-Glo assay; type: functional, cell-based; conditions: CAL-51, 72 h
[2] = Metabolic stability in rat liver S9 fraction assessed as percent of compound remaining after 60 mins; type: ADME, tissue-based; conditions: read-out: Stability
BT-474 = experiment: Cytotoxicity against human BT474 cells assessed as reduction in cell viability after 3 days by CellTiter-Glo assay; type: cell-based; conditions: BT-474, 72 h
[3] = Clearance in rat at 2 mg/kg, iv; type: ADME, organism-based; conditions: in vivo
[4] = Mean residence time in SCID mouse at 10 mg/kg, iv; type: ADME, organism-based; conditions: in vivo
[5] = Mean residence time in rat at 2 mg/kg, iv; type: ADME, organism-based; conditions: in vivo
[6] = Volume of distribution at steady state in rat at 2 mg/kg, iv; type: ADME, organism-based; conditions: in vivo, read-out: Vdss
[7] = Metabolic stability in human liver S9 fraction assessed as percent of compound remaining after 60 mins; type: ADME, tissue-based; conditions: read-out: Stability
[8] = Clearance in SCID mouse at 10 mg/kg, iv; type: ADME, organism-based; conditions: in vivo
Mus musculus = experiment: Toxicity in SCID mouse xenografted with human CAL51 cells assessed as loss in body weight at 5 mg/kg, iv administered every 4 days for 16 days relative to control; type: organism-based; conditions: in vivo
CAL-51 [9] = experiment: Antiproliferative activity against human CAL51 cells xenografted in SCID mouse assessed as tumor growth inhibition at 5 mg/kg, iv administered every 4 days for 16 days; type: functional, organism-based
Method in brief: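 Mice bearing tumors of about 125 mm3 randomized (n = 8−10/group) and given compound intravenously at the listed doses and schedules. Tumors measured twice weekly by digital caliper on long and short axes; volume = width² × length/2.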

remaining at 1 h [2] [%] | Compound | IC50 (CAL-51 [1]) [nM] | IC50 (BT-474) [nM] | also measured
84 | CNC(=O)c1ccc(Nc2nc(OC3CCCC3)c3c(-c4ccc(-c5ccn[nH]5)cc4)c[nH]c3n2)c(OC)c1 | 61 | 10000 | –
69 | CNC(=O)c1ccc(Nc2nc(OC(C)C)c3c(-c4ccc5nc(C)oc5c4)c[nH]c3n2)c(OC)c1 | 40 | 946 | clearance [3]: 33.9 mL/min/kg; MRT [4]: 4.8 h; MRT [5]: 3.5 h; Vd [6]: 7.2 L/kg; remaining at 1 h [7]: 78%; clearance [8]: 7.71 mL/min/kg
– | COc1cc(C(=O)NC(C)(C)CO)ccc1Nc1nc(OC2CCCC2)c2c(-c3ccc4nc(C)oc4c3)c[nH]c2n1 | 109 | 6090 | –
1 | CNC(=O)c1ccc(Nc2nc(OC3CCCC3)c3c(-c4ccc(O)cc4)c[nH]c3n2)c(OC)c1 | 13 | 3320 | –
62 | CNC(=O)c1ccc(Nc2nc(O[C@H]3CCOC3)c3c(-c4ccc5nc(C)oc5c4)c[nH]c3n2)c(OC)c1 | 17 | 3760 | clearance [3]: 27.4 mL/min/kg; MRT [4]: 0.73 h; MRT [5]: 1 h; Vd [6]: 1.6 L/kg; remaining at 1 h [7]: 62%; clearance [8]: 19.1 mL/min/kg
18 | CNC(=O)c1ccc(Nc2nc(OC3CCCC3)c3c(-c4ccc(CO)cc4)c[nH]c3n2)c(OC)c1 | 89 | 10000 | –
– | CNC(=O)c1ccc(Nc2nc(O[C@H]3CC[C@](C)(O)CC3)c3c(-c4ccc5nc(C)oc5c4)c[nH]c3n2)c(OC)c1 | 15 | 893 | –
– | CNC(=O)c1ccc(Nc2nc(OC3CCC3)c3c(-c4ccc5nc(C)oc5c4)c[nH]c3n2)c(OC)c1 | 47 | 10000 | –
– | CC(=O)O[C@@]12CO[C@@H]1C[C@H](O)[C@@]1(C)C(=O)[C@H](O)C3=C(C)[C@@H](OC(=O)[C@H](O)[C@@H](NC(=O)OC(C)(C)C)c4ccccc4)C[C@@](O)([C@@H](OC(=O)c4ccccc4)[C@H]21)C3(C)C [DOCETAXEL ANHYDROUS] | – | – | Activity (Mus musculus): 20%; TGI (CAL-51 [9]): Active
59 | CNC(=O)c1ccc(Nc2nc(OC3CCCC3)c3c(-c4cccnc4)c[nH]c3n2)c(OC)c1 | 79 | 10000 | –
– | COc1cc(C(=O)N2CCN(C)CC2)ccc1Nc1nc(OC2CCCC2)c2c(-c3ccc4nc(C)oc4c3)c[nH]c2n1 | 37 | 3210 | –
86 | CNC(=O)c1ccc(Nc2nc(OC3CCCC3)c3c(-c4ccc5oc(C)nc5c4)c[nH]c3n2)c(OC)c1 | 642 | 10000 | –
76 | CNC(=O)c1ccc(Nc2nc(OC3CCCC3)c3c(-c4ccc(OC)cc4)c[nH]c3n2)c(OC)c1 | 491 | 10000 | –
– | COc1cc(C(=O)NCC(C)(C)O)ccc1Nc1nc(OC2CCCC2)c2c(-c3ccc4nc(C)oc4c3)c[nH]c2n1 | 61 | 10000 | –
83 | CNC(=O)c1ccc(Nc2nc(OC3CCCC3)c3c(-c4ccncc4)c[nH]c3n2)c(OC)c1 | 17 | 10000 | –
75 | CNC(=O)c1ccc(Nc2nc(OC3CCOCC3)c3c(-c4ccc5nc(C)oc5c4)c[nH]c3n2)c(OC)c1 | 20 | 10000 | clearance [3]: 22.6 mL/min/kg; MRT [4]: 1.8 h; MRT [5]: 2.9 h; Vd [6]: 3.8 L/kg; remaining at 1 h [7]: 70%; clearance [8]: 67.6 mL/min/kg
53 | CNC(=O)c1ccc(Nc2nc(OC3CCCC3)c3c(-c4cc[nH]n4)c[nH]c3n2)c(OC)c1 | 460 | 10000 | –
– | COc1ccccc1Nc1nc(OC2CCCC2)c2c(-c3ccc4nc(C)oc4c3)c[nH]c2n1 | 771 | 10000 | –

remaining at 1 h [2] [%] | Compound | IC50 (CAL-51 [1]) [nM] | IC50 (BT-474) [nM] | also measured
64 | CNC(=O)c1ccc(Nc2nc(OC3CCCC3)c3c(-c4ccc(-c5ncc[nH]5)cc4)c[nH]c3n2)c(OC)c1 | 8 | 1730 | –
85 | CNC(=O)c1ccc(Nc2nc(OC3CCCC3)c3c(-c4ccc5cn[nH]c5c4)c[nH]c3n2)c(OC)c1 | 338 | 10000 | –
76 | CNC(=O)c1ccc(Nc2nc(O[C@H]3CC[C@@](C)(O)CC3)c3c(-c4ccc5nc(C)oc5c4)c[nH]c3n2)c(OC)c1 | 8 | 10000 | clearance [3]: 17.6 mL/min/kg; MRT [4]: 1 h; MRT [5]: 2.9 h; Vd [6]: 2.9 L/kg; remaining at 1 h [7]: 65%; clearance [8]: 52.2 mL/min/kg
84 | CNC(=O)c1ccc(Nc2nc(OC3CCCC3)c3c(-c4ccc(-c5nnc[nH]5)cc4)c[nH]c3n2)c(OC)c1 | 77 | 4860 | –
– | CNC(=O)c1ccc(Nc2nc(O)c3c(-c4ccc5nc(C)oc5c4)c[nH]c3n2)c(OC)c1 | 10000 | 10000 | –
46 | CNC(=O)c1ccc(Nc2nc(OC3CCCC3)c3c(-c4ccc5nc[nH]c5c4)c[nH]c3n2)c(OC)c1 | 17 | 158 | –
– | CNC(=O)c1ccc(Nc2nc(OC3CCCC3)c3c(-c4ccc5nc(C)oc5c4)c[nH]c3n2)c(C)c1 | 349 | 9610 | –
91 | COc1cc(C(=O)NC2COC2)ccc1Nc1nc(OC2CCCC2)c2c(-c3ccc4nc(C)oc4c3)c[nH]c2n1 | 123 | 10000 | clearance [3]: 13 mL/min/kg; MRT [4]: 1.4 h; MRT [5]: 4.7 h; Vd [6]: 3.7 L/kg; remaining at 1 h [7]: 79%; clearance [8]: 14.3 mL/min/kg
– | COc1cc(C(=O)N(C)C)ccc1Nc1nc(OC2CCCC2)c2c(-c3ccc4nc(C)oc4c3)c[nH]c2n1 | 113 | 8310 | –
86 | CNC(=O)c1ccc(Nc2nc(OC3CCCC3)c3c(-c4ccccc4)c[nH]c3n2)c(OC)c1 | 496 | 10000 | –
– | CNC(=O)c1ccc(Nc2nc(OCCOC)c3c(-c4ccc5nc(C)oc5c4)c[nH]c3n2)c(OC)c1 | 147 | 3760 | –
– | CNC(=O)c1ccc(Nc2nc(OC3COC3)c3c(-c4ccc5nc(C)oc5c4)c[nH]c3n2)c(OC)c1 | 8 | 243 | –
– | CNC(=O)c1ccc(Nc2nc(OC3CCCC3)c3c(-c4cccc(O)c4)c[nH]c3n2)c(OC)c1 | 71 | 10000 | –
– | CNC(=O)c1ccc(Nc2nc(OCCO)c3c(-c4ccc5nc(C)oc5c4)c[nH]c3n2)c(OC)c1 | 56 | 694 | –
54 | CNC(=O)c1ccc(Nc2nc(OC3CCCC3)c3c(-c4cccc(CO)c4)c[nH]c3n2)c(OC)c1 | 30 | 9990 | –
36 | CNC(=O)c1ccc(Nc2nc(OC3CCCC3)c3c(-c4cn[nH]c4)c[nH]c3n2)c(OC)c1 | 9 | 8120 | –
– | COc1cc(C(=O)N2CCOCC2)ccc1Nc1nc(OC2CCCC2)c2c(-c3ccc4nc(C)oc4c3)c[nH]c2n1 | 351 | 6390 | –
